Measurements of several laboratories.
Protocols differ between the studies behind these lines.
Organism: Salmonella enterica
Observed: microbial growth

Structure (SMILES)	technique	strain	time	pH	setting	MIC
Cc1cc(NS(=O)(=O)c2ccc(N)cc2)no1	–	–	20 h	pH 7	–	64 µg/mL
NC[C@H]1O[C@H](O[C@H]2[C@H](O)[C@@H](O[C@H]3O[C@H](CO)[C@@H](O)[C@H](N)[C@H]3O)[C@H](N)C[C@@H]2N)[C@H](N)C[C@@H]1O	–	ATCC14028	–	–	–	150 µg/mL
COc1cc(Cc2cnc(N)nc2N)cc(OC)c1OC	–	–	20 h	pH 7.2	–	0.25 µg/mL
CC1(C)S[C@@H]2[C@H](NC(=O)[C@H](N)c3ccccc3)C(=O)N2[C@H]1C(=O)O	broth dilution	–	–	–	–	8 µg/mL
O=C(Nc1ccc2c(c1)OC(F)(F)O2)Nc1ccc(Cl)c(C(F)(F)F)c1	–	TYPHIMURIUM	–	–	–	> 100 µM
CN(C)[C@@H]1C(O)=C(C(N)=O)C(=O)[C@@]2(O)C(O)=C3C(=O)c4c(O)cccc4[C@@](C)(O)[C@H]3C[C@@H]12	–	ATCC14028 TYPHIMURIUM	–	–	–	8 µg/mL
C[C@@H](O)[C@H]1C(=O)N2C(C(=O)O)=C(S[C@@H]3CN[C@H](C(=O)N(C)C)C3)[C@H](C)[C@H]12	broth dilution	CHOLERAESUIS	–	–	clinical isolate	≤ 0.5 µg/mL
C/C(=N\NC(=N)N)c1ccc(Oc2ccc(/C(C)=N/NC(=N)N)cc2)cc1.Cl.Cl	–	ATCC14028	–	–	–	54.9 µg/mL
CNC(=O)c1cc(Oc2ccc(NC(=O)Nc3ccc(Cl)c(C(F)(F)F)c3)cc2)ccn1	–	TYPHIMURIUM	–	–	–	> 100 µM
Cl.N=C(N)N/N=C/c1ccc(-c2ccc(/C=N/Nc3ccccc3Cl)cc2)cc1	–	ATCC14028	–	–	–	> 215 µg/mL
O=C(O)c1cn(C2CC2)c2cc(N3CCNCC3)c(F)cc2c1=O	–	–	20 h	pH 7.2	–	0.0156 µg/mL
